Assay results published in ChEMBL document CHEMBL4414623, “Rapid Metabolization of Protectin D1 by β-Oxidation of Its Polar Head Chain” (J Med Chem, 2019).
Active and inactive are the calls of the source. The calls are words filed in the database; no cut-off is given here.

Assays:
[1] = Half life in human HepG2 cells at 0.52 uM by LC-MS/MS analysis; assay type: ADME, cell-based
Summary of the method: (§1)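 Medium was spiked with d4-LTB4 internal standard, SPE-extracted, and quantified by RP-HPLC coupled to triple quadrupole SRM. Amounts are given as nmol per mg cell protein (Bradford) or as % of NPD1 at T0.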

[2] = Drug metabolism in human HepG2 cells assessed as 3Z,6R,7E,9E,11Z,13S,15Z)-6,13-Dihydroxyoctadeca-3,7,9,11,15-pentaenoic Acid formation at 13 uM after 24 hrs by LC-MS/MS analysis; assay type: ADME, cell-based; conditions: hepg2, 24 h; summary of the method: as §1
[3] = Half life in human HepG2 cells at 13 uM by LC-MS/MS analysis; assay type: ADME, cell-based; summary of the method: as §1
[4] = Drug metabolism in human HepG2 cells assessed as Tmax for 3Z,6R,7E,9E,11Z,13S,15Z)-6,13-Dihydroxyoctadeca-3,7,9,11,15-pentaenoic Acid formation at 0.52 uM by LC-MS/MS analysis; assay type: ADME, cell-based; conditions: hepg2, 0.52 µM; summary of the method: as §1
[5] = Drug metabolism in human HepG2 cells assessed as (5Z,8R,9E,11E,13Z,15S,17Z)-8,15-Dihydroxyicosa-5,9,11,13,17-pentaenoic Acid formation at 13 uM incubated for 4 hrs by RP-HPLC/MS analysis; assay type: ADME, cell-based; conditions: hepg2, 4 h
Summary of the method: (§2)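 HepG2 cells were kept in serum-free medium and incubated for 4 h with 13 μM NPD1 (final) or ethanol vehicle. Media were extracted and run on RP-HPLC with a linear ion trap ESI-MS, using full scans at m/z 100-1000. Peaks present only in NPD1 incubates were located from single-ion chromatograms. MS/MS spectra were collected and compared with those of synthetic standards.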

[6] = Drug metabolism in human HepG2 cells assessed as omega-hydroxylated dinor-NPD1 formation at 13 uM incubated for 4 hrs by RP-HPLC/MS analysis; assay type: ADME, cell-based; conditions: hepg2, 4 h; summary of the method: as §2
[7] = Drug metabolism in human HepG2 cells treated with 13 uM Protectin-D1 assessed as compound formation incubated for 4 hrs by tandem mass spectrometric analysis; assay type: ADME, cell-based; conditions: hepg2, 4 h; summary of the method: as §2
[8] = Drug metabolism in human HepG2 cells assessed as (5Z,8R,9E,11E,13Z,15S,17Z)-8,15-Dihydroxyicosa-5,9,11,13,17-pentaenoic Acid formation at 13 uM up to 8 hrs by LC-MS/MS analysis; assay type: ADME, cell-based; conditions: hepg2, 8 h; summary of the method: as §1
[9] = Drug metabolism in human HepG2 cells assessed as 3Z,6R,7E,9E,11Z,13S,15Z)-6,13-Dihydroxyoctadeca-3,7,9,11,15-pentaenoic Acid formation at 13 uM incubated for 4 hrs by RP-HPLC/MS analysis; assay type: ADME, cell-based; conditions: hepg2, 4 h; summary of the method: as §2
[10] = Drug metabolism in human HepG2 cells assessed as parent compound remaining level at 13 uM after 24 hrs by LC-MS/MS analysis relative to control; assay type: ADME, cell-based; conditions: read-out: Stability; summary of the method: as §1
[11] = Drug metabolism in human HepG2 cells assessed as Tmax for 3Z,6R,7E,9E,11Z,13S,15Z)-6,13-Dihydroxyoctadeca-3,7,9,11,15-pentaenoic Acid formation at 2.6 uM by LC-MS/MS analysis; assay type: ADME, cell-based; conditions: hepg2, 2.6 µM; summary of the method: as §1
[12] = Drug level in healthy human urine assessed as drug recovery at 50 ng measured up to 24 hrs at room temperature in presence of BHT by LC-MS/MS analysis; assay type: ADME, tissue-based; conditions: urine of healthy humans, read-out: Drug recovery
[13] = Drug metabolism in human HepG2 cells assessed as (5Z,8R,9E,11E,13Z,15S,17Z)-8,15-Dihydroxyicosa-5,9,11,13,17-pentaenoic Acid formation at 13 uM after 30 mins by LC-MS/MS analysis; assay type: ADME, cell-based; conditions: hepg2, 0.5 h; summary of the method: as §1
[14] = Drug metabolism in human HepG2 cells assessed as 22-OH-NPD1 formation at 13 uM incubated for 4 hrs by RP-HPLC/MS analysis; assay type: ADME, cell-based; conditions: hepg2, 4 h; summary of the method: as §2
[15] = Drug excretion in healthy human urine assessed as 3Z,6R,7E,9E,11Z,13S,15Z)-6,13-Dihydroxyoctadeca-3,7,9,11,15-pentaenoic Acid formation by LC-MS/MS analysis; assay type: ADME, tissue-based; conditions: in vivo
[16] = Half life in human HepG2 cells at 2.6 uM by LC-MS/MS analysis; assay type: ADME, cell-based; summary of the method: as §1
Homo sapiens [17] = species: Homo sapiens; assay: Inhibition of LTB4-induced chemotaxis in human polymorphonuclear leukocytes incubated for 90 mins by Diff-Quick staining based densitometric analysis; assay type: functional, cell-based
Summary of the method: (§3)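 Human peripheral blood PMNL from healthy NSAID-free donors were isolated by Percoll and hypotonic lysis. Migration toward 10 nM LTB4 in RPMI/0.1% BSA was run in a 48-well microchamber with 5 μm polycarbonate filters, 2×10^6 cells/mL. Test agents at 0.01–10 nM or EtOH were added to both compartments. After 90 min at 37°C, migrated cells were stained and read by densitometry. Sextuplicates, 3–4 donors, normalized to negative controls.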

[18] = Drug metabolism in human HepG2 cells assessed as 22-OH-NPD1 formation at 13 uM incubated for 4 hrs by tandem mass spectrometric analysis; assay type: ADME, cell-based; conditions: hepg2, 4 h; summary of the method: as §2
[19] = Drug metabolism in human HepG2 cells assessed as hexanor-NPD1 formation at 13 uM incubated for 4 hrs by RP-HPLC/MS analysis; assay type: ADME, cell-based; conditions: hepg2, 4 h; summary of the method: as §2
[20] = Drug metabolism in human HepG2 cells at 0.52 uM measured at 30 mins by LC-MS/MS analysis; assay type: ADME, cell-based; conditions: read-out: Drug metabolism; summary of the method: as §1
[21] = Drug metabolism in human HepG2 cells assessed as 3Z,6R,7E,9E,11Z,13S,15Z)-6,13-Dihydroxyoctadeca-3,7,9,11,15-pentaenoic Acid formation at 13 uM after 30 mins by LC-MS/MS analysis; assay type: ADME, cell-based; conditions: hepg2, 0.5 h; summary of the method: as §1
[22] = Drug metabolism in human HepG2 cells assessed as 3Z,6R,7E,9E,11Z,13S,15Z)-6,13-Dihydroxyoctadeca-3,7,9,11,15-pentaenoic Acid formation at 13 uM incubated for 4 hrs by tandem mass spectrometric analysis; assay type: ADME, cell-based; conditions: hepg2, 4 h; summary of the method: as §2
[23] = Drug excretion in healthy human urine assessed as (5Z,8R,9E,11E,13Z,15S,17Z)-8,15-Dihydroxyicosa-5,9,11,13,17-pentaenoic Acid formation by LC-MS/MS analysis; assay type: ADME, tissue-based; conditions: in vivo
[24] = Drug metabolism in human HepG2 cells assessed as (5Z,8R,9E,11E,13Z,15S,17Z)-8,15-Dihydroxyicosa-5,9,11,13,17-pentaenoic Acid formation at 13 uM after 24 hrs by LC-MS/MS analysis; assay type: ADME, cell-based; conditions: hepg2, 24 h; summary of the method: as §1
[25] = Drug excretion in healthy human urine by LC-MS/MS analysis; assay type: ADME, tissue-based; conditions: in vivo
[26] = Drug metabolism in human HepG2 cells assessed as (5Z,8R,9E,11E,13Z,15S,17Z)-8,15-Dihydroxyicosa-5,9,11,13,17-pentaenoic Acid formation at 13 uM incubated for 4 hrs by tandem mass spectrometric analysis; assay type: ADME, cell-based; conditions: hepg2, 4 h; summary of the method: as §2
[27] = Stability in human HepG2 cells at 2.6 uM up to 4 hrs by LC-MS/MS analysis; assay type: ADME, cell-based; conditions: hepg2, 4 h
Summary of the method: (§4)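 HepG2 cells in serum-free medium were incubated with 2.6 or 0.52 μM final NPD1 or LTE4. Medium was collected at 30 min, 1 h and 4 h, spiked with d4-LTB4 and d5-LTE4, SPE-extracted and quantified by LC-MS/MS SRM. Results are expressed as % of the amount measured at T0.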

[28] = Stability in human HepG2 cells at 0.52 uM up to 4 hrs by LC-MS/MS analysis; assay type: ADME, cell-based; conditions: hepg2, 4 h; summary of the method: as §4
Mus musculus = assay: Antiinflammatory activity in FVB mouse model of acute pulmonary inflammation assessed as reduction in number of infiltrating neutrophils in BAL fluid at 10 ng administered intratracheally with lipopolysaccharide measured at 24 hrs by FACS analysis; assay type: functional
Summary of the method: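 Female FVB mice, 7–8 weeks old, acclimated at least 5 days. Intratracheal challenge with 50 μL LPS (250 μg/mL in PBS) containing 10 ng test agent or vehicle (EtOH, 2% final). Controls received PBS with 2% EtOH. BAL collected 24 h later (three 0.6 ml PBS washes). Neutrophils counted by FACS as CD45+ F4/80− Ly6G^hi CD11b^hi, absolute numbers from counting tubes; mean ± SEM, n=3.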

[29] = Drug level in human HepG2 cells treated with 13 uM Protectin-D1 assessed as compound formation incubated for 4 hrs by RP-HPLC/MS analysis; assay type: ADME, cell-based; conditions: hepg2, 4 h; summary of the method: as §2
Homo sapiens [30] = species: Homo sapiens; assay: Inhibition of LTB4-induced chemotaxis in human polymorphonuclear leukocytes at 0.01 to 10 nM incubated for 90 mins by Diff-Quick staining based densitometric analysis; assay type: functional, cell-based; summary of the method: as §3
[31] = Drug metabolism in human HepG2 cells assessed as 3Z,6R,7E,9E,11Z,13S,15Z)-6,13-Dihydroxyoctadeca-3,7,9,11,15-pentaenoic Acid formation at 13 uM up to 24 hrs by LC-MS/MS analysis; assay type: ADME, cell-based; conditions: hepg2, 24 h; summary of the method: as §1

CC/C=C\C[C@H](O)\C=C/C=C/C=C/[C@H](O)C/C=C\C/C=C\CCC(=O)O
half-life at 0.52 µM [1]: 0.5 h | Drug metabolism [2]: Metabolite_Detected | half-life at 13 µM [3]: > 4 h | Tmax [4]: 4 h | Drug metabolism [5]: Metabolite_Detected | Drug metabolism [6]: Metabolite_Detected | Drug uptake [7]: Active | Drug metabolism [8]: Metabolite_Detected | Drug metabolism [9]: Metabolite_Detected | remaining at 24 h, 13 µM [10]: 0% | Tmax [11]: 4 h | remaining at 24 h, 50 ng [12]: 106% | Drug metabolism [13]: Metabolite_Detected | Drug metabolism [14]: Metabolite_Detected | Drug excretion [15]: Metabolite_Notdetected | half-life at 2.6 µM [16]: 1 h | inhibition (Homo sapiens [17]): Dose-dependent effect | Drug metabolism [18]: Metabolite_Detected | Drug metabolism [19]: Metabolite_Detected | metabolised at 0.5 h, 0.52 µM [20]: > 50% | Drug metabolism [21]: Metabolite_Detected | Drug metabolism [22]: Metabolite_Detected | Drug excretion [23]: Metabolite_Notdetected | Drug metabolism [24]: Metabolite_Notdetected | Drug excretion [25]: Metabolite_Notdetected | Drug metabolism [26]: Metabolite_Detected

CCCCC/C=C\C\C=C/C=C/C=C/[C@@H](SC[C@H](N)C(=O)O)[C@@H](O)CCCC(=O)O [LEUKOTRIEN E4]
Stability [27]: Stable | Stability [28]: Stable | Drug excretion [25]: Metabolite_Detected

CC/C=C\C[C@H](O)\C=C/C=C/C=C/[C@H](O)C/C=C\CC(=O)O
inhibition (INH) (Mus musculus): 20% | Drug uptake [29]: Active | inhibition (Homo sapiens [30]): Active

CC/C=C\C[C@H](O)\C=C/C=C/C=C/[C@H](O)C/C=C\CCCC(=O)O
remaining at 24 h, 13 µM [10]: < 0.1% | Drug uptake [29]: Active | Drug metabolism [31]: Metabolite_Detected | inhibition (Homo sapiens [30]): inactive

O=C(O)CC/C=C\C/C=C\C[C@@H](O)/C=C/C=C/C=C\[C@@H](O)C/C=C\CCO
Drug uptake [29]: Active
